Activity calls are given as the source filed them. The rule behind the calls is not given here.
Columns and labels:
BaF3 [1] = assay: Antiproliferative activity against mouse BaF3 cells transfected with FLT3 ITD D835N mutant assessed as cell growth inhibition incubated for 72 hrs by CCK-8 assay; assay type: functional
Procedure, shortened: (§1)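 Kinase-transformed isogenic BaF3 lines grown in RPMI 1640 with 10% FBS, 2% L-glutamine and pen/strep at 37 °C, 5% CO2. Seeded at 1500-3000 cells/well and treated with a compound concentration series for 72 h. Viability read by CCK8 absorbance at 450 nm.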

BaF3 [2] = assay: Antiproliferative activity against mouse BaF3 cells transfected with FLT3 ITD D835del mutant assessed as cell growth inhibition incubated for 72 hrs by CCK-8 assay; assay type: functional; procedure, shortened: as §1
[3] = Tmax in Sprague-Dawley rat at 1 mg/kg, iv; assay type: ADME, organism-based; settings: in vivo
Procedure, shortened: (§2)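 Sprague-Dawley rats were dosed either intravenously at 1 mg/kg or by oral gavage at 10 mg/kg. Plasma PK parameters were AUC(0-t), AUC(0-∞), MRT(0-t), T1/2, Tmax, Vz, CLz, Cmax and F%. Values are the mean ± SD of three independent animals.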

MOLM-13 = assay: Inhibition of AKT phosphorylation at Thr308 residue in human MOLM-13 cells harboring FLT3-ITD mutant incubated for 4 hrs by Western blot analysis; assay type: cell-based; settings: dose 0.01-3 µM
Procedure, shortened: (§3)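 Cells were exposed to the compound at a series of concentrations for 4 h, and whole-cell lysates were analysed by Western blot. MV4-11 cells were grown in IMDM with 10% FBS. MOLM13 and MOLM14 cells were grown in RPMI 1640 with 10% FBS. All cultures were kept at 37 °C with 5% CO2.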

[4] = Apparent volume of distribution in Sprague-Dawley rat at 10 mg/kg, po; assay type: ADME, organism-based; settings: in vivo
Procedure, shortened: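 Sprague-Dawley rats dosed IV at 1 mg/kg or by oral gavage at 10 mg/kg. Parameters from plasma exposure: AUC(0-t), AUC(0-∞), MRT, T1/2, Tmax, Vz, CLz, Cmax. Values are mean ± SD from three animals.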

[5] = target: Mitogen-activated protein kinase kinase kinase kinase 1 (Homo sapiens, UniProt Q92918); assay: Inhibition of HPK1 (unknown origin) preincubated for 60 mins followed by ATP addition and measured after 1 hr by ADP-Glo assay
MV4-11 [6] = assay: Inhibition of ERK phosphorylation at Thr202/Tyr204 residues in human MV4-11 cells harboring FLT3-ITD mutant incubated for 4 hrs by Western blot analysis; assay type: cell-based; settings: dose 0.01-3 µM; procedure, shortened: as §3
MV4-11 [7] = assay: Antiproliferative activity against human MV4-11 cells transfected with FLT3-ITD mutant assessed as cell growth inhibition incubated for 72 hrs by CCK-8 assay; assay type: functional
Procedure, shortened: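 Cells kept at 37 °C, 5% CO2. MV4-11 grown in IMDM with 10% FBS. MOLM13, MOLM14, U937 and HL-60 grown in RPMI 1640 with 10% FBS. OCI-AML-2 grown in α-MEM with 20% FBS. Seeded at 1500-3000 cells/well and exposed to a concentration series for 72 h. Viability read by CCK8 absorbance at 450 nm.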

BaF3 [8] = assay: Antiproliferative activity against mouse BaF3 cells transfected with FLT3 ITD mutant harboring DFREYE sequence from MOLM-13 cells assessed as cell growth inhibition incubated for 72 hrs by CCK-8 assay; assay type: functional; procedure, shortened: as §1
MOLM-14 = assay: Induction of cell cycle arrest in human MOLM-14 cells harboring FLT3-ITD mutant assessed as accumulation of cells at G0/G1 phase at 0.1 uM incubated for 24 hrs by RNase/PI staining based flow cytometry analysis; assay type: functional
[9] = Oral bioavailability in Sprague-Dawley rat at 10 mg/kg; assay type: ADME, organism-based; settings: in vivo; procedure, shortened: as §2

Mitogen-activated protein kinase kinase kinase kinase 1, sequence (Q92918 whole entry): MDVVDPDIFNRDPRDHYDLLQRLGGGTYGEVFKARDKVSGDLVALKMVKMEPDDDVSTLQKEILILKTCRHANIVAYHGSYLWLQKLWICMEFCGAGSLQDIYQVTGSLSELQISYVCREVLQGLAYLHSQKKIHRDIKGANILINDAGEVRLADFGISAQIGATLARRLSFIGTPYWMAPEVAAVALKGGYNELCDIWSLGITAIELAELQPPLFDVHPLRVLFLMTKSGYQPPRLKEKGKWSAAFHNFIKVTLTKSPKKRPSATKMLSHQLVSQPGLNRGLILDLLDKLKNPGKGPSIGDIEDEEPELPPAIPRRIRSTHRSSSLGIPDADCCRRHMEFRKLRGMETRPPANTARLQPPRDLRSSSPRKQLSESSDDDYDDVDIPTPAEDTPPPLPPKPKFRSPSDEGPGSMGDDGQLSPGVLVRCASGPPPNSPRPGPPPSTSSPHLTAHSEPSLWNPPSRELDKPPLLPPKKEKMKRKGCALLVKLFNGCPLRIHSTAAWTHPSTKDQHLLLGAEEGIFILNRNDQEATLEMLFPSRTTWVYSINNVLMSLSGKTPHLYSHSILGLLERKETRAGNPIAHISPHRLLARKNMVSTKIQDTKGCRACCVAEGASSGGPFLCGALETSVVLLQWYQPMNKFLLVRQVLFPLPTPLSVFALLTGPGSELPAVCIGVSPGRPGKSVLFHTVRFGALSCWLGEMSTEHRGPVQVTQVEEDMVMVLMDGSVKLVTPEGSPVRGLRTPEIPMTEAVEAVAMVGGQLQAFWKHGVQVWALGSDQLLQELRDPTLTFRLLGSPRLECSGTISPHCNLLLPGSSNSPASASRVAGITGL

## CC(=O)Nc1cc(Oc2ccc(NC(=O)Cc3ccccc3C(F)(F)F)cc2)ncn1
BaF3 [1]
  GI50: > 10 µM
BaF3 [2]
  GI50: > 10 µM
[3]
  Tmax: 1.2 min
MOLM-13
  inhibition: Dose-Dependent Effect
[4]
  Vz: 1.5 L/kg
[5]
  IC50: > 10 µM
MV4-11 [6]
  inhibition: Dose-Dependent Effect
MV4-11 [7]
  GI50: 284 nM
BaF3 [8]
  GI50: 82 nM
MOLM-14
  Activity: Active
[9]
  F: 171%

Reference: ChEMBL document CHEMBL5260841, “Discovery of N-(4-(6-Acetamidopyrimidin-4-yloxy)phenyl)-2-(2-(trifluoromethyl)phenyl)acetamide (CHMFL-FLT3-335) as a Potent FMS-like Tyrosine Kinase 3 Internal Tandem Duplication (FLT3-ITD) Mutant Selective Inhibitor for Acute Myeloid Leukemia” (J Med Chem, 2019)
